Active and inactive are the calls of the source. The calls are words filed in the database; no cut-off is given here.
What was measured:
[1] = test system: Vero; assay: Cytotoxicity against African green monkey Vero cells by GFP-based assay; type: cell-based; conditions: Chlorocebus sabaeus
In short: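 Vero cell assay run in triplicate following a previously published method, with ellipticine as reference drug; IC50 reported.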

[2] = target: T1, 3-hydroxy-3-methylglutaryl-coenzyme A reductase (Homo sapiens) (UniProt P04035); assay: Inhibition of human HMG-CoA reductase catalytic domain at 200 uM using HMG-CoA as substrate measured every 20 secs for 10 mins relative to control
T1 sequence (whole entry): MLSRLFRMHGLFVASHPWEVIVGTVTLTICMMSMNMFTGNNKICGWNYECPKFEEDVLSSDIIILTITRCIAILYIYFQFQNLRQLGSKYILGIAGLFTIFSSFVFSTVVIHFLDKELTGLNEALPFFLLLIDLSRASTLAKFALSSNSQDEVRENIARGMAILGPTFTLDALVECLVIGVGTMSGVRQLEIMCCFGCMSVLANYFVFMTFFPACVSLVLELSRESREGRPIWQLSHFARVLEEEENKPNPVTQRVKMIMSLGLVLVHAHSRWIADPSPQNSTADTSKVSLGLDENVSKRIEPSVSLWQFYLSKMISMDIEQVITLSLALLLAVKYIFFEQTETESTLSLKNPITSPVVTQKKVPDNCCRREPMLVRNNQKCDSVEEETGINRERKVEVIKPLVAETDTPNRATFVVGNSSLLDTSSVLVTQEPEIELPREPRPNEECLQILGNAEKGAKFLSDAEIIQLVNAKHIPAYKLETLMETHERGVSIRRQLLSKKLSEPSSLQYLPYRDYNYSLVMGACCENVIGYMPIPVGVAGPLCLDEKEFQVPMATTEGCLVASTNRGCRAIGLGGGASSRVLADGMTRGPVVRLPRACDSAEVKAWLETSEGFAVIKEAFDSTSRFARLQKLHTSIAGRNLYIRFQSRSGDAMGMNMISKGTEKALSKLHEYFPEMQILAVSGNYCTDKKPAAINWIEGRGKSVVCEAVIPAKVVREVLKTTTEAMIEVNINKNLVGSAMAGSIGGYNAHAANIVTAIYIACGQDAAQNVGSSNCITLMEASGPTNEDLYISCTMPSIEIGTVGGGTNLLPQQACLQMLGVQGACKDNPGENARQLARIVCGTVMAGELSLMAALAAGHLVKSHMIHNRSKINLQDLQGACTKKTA
In short: (§1)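 Cell-free kit assay: human HMGR catalytic domain added to buffer with NADPH and HMG-CoA to start the reaction at 37 °C. NADPH oxidation followed as A340 every 20 s for 10 min. Results expressed as percent inhibition of untreated control, n = 3.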

[3] = test system: Caco-2; assay: Cytotoxicity against human Caco2 cells assessed as decrease in cell viability at 12.5 to 100 uM after 24 hrs by MTT assay; type: cell-based; conditions: caco-2, 24 h
In short: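 Caco-2 cells (ATCC, passages 2–22, DMEM/F-12 with 10% FBS) were plated at 2.5 × 10^4 cells/well for 24 h, then exposed to 12.5, 25, 50, 75 and 100 µM for 24 h. After washing, cells got 5 mg/mL MTT for 4 h, crystals were dissolved in DMSO and A570 read. Viability is % of control, means ± S.E.M., n = 5.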

[4] = test system: Caco-2; assay: Antioxidant activity in human Caco2 cells assessed as decrease in reactive oxygen species level after 24 hrs by DCFH-DA dye-based fluorescence assay; type: functional, cell-based
In short: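 Caco-2 cells (ATCC, passages 2–22, DMEM/F-12 with 10% FBS) were exposed 24 h at 12.5–100 µM. They were then loaded with 10 µM DCFH-DA for 1 h at 37 °C in the dark and incubated 30 min without H2O2. Fluorescence was read at ex 495/em 527 nm. Means ± S.E.M., n = 3, vs untreated control cells.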

[5] = test system: Caco-2; assay: Antioxidant activity in human Caco2 cells assessed as decrease in H2O2-induced reactive oxygen species level after 24 hrs by DCFH-DA dye-based fluorescence assay; type: functional, cell-based
In short: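 Caco-2 cells (ATCC, passages 2–22, DMEM/F-12 with 10% FBS) were treated 24 h at 12.5–100 µM. They were loaded with 10 µM DCFH-DA for 1 h at 37 °C in the dark, then exposed to 0.5 mM H2O2 for 30 min and washed twice. Fluorescence was read at ex 495/em 527 nm. Means ± S.E.M., n = 3, vs H2O2-exposed control cells.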

[6] = target: Cystic fibrosis transmembrane conductance regulator (Homo sapiens, UniProt P13569); assay: Inhibition of CFTR-mediated forskolin-induced chloride secretion in human T84 cells after 15 mins by short-circuit current analysis; type: cell-based
In short: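 T84 monolayers grown on 1 cm² porous inserts (500,000 cells/insert) until TEER > 1000 Ω·cm², then mounted in Ussing chambers. Symmetrical Krebs solution (pH 7.3, 10 mM glucose) was gassed with 95% O2/5% CO2 at 37 °C. Chloride secretion was stimulated with 20 µM forskolin, then compound added apically at varied concentrations. Short-circuit current recorded; IC50 from Hill equation.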

[7] = target: T1, 3-hydroxy-3-methylglutaryl-coenzyme A reductase (Homo sapiens); assay: Inhibition of human HMG-CoA reductase catalytic domain at 1 uM using HMG-CoA as substrate measured every 20 secs for 10 mins relative to control; in short: as §1

CCCCCCCC[C@@H]1CC[C@H](O)[C@H](Cc2ccccc2)N1C
IC50 [1]: 51.5 µM | inhibition [2]: 29% | Activity [3]: Non-Toxic | Activity [4]: Dose-dependent effect | Activity [5]: Dose-dependent effect | inhibition [6]: Dose-dependent effect

CC[C@H](C)C(=O)O[C@H]1C[C@H](O)C=C2C=C[C@H](C)[C@H](CC[C@@H](O)C[C@@H](O)CC(=O)O)[C@H]21
inhibition [7]: 86%

CCCCCCCCC[C@@H]1C[C@H](O)[C@H]2C[N@]1O[C@@H]2c1ccccc1
Activity [1]: Non-Toxic | inhibition [2]: inactive | Activity [3]: Non-Toxic | Activity [4]: Dose-dependent effect | Activity [5]: Dose-dependent effect | IC50 [6]: 58.6 µM

Cc1c2ccncc2c(C)c2c1[nH]c1ccccc12 [ELLIPTECINE]
IC50 [1]: 4.06 µM

From ChEMBL document CHEMBL4229502, “Asperidines A-C, pyrrolidine and piperidine derivatives from the soil-derived fungus Aspergillus sclerotiorum PSU-RSPG178” (Bioorg Med Chem, 2018)
